Laboratory results published in PMC5613202 (CPT: Pharmacometrics & Systems Pharmacology, 2017).
Where a SMILES comes first, the peptide text is derived from it. Bridges are numbered along the chain shown (N, C = ends). [ ]: non-standard residue; d: D form. 2Nal = N[C@@H](Cc1ccc2ccccc2c1)C(=O)O; Lys(iPr) = CC(C)NCCCC[C@H](N)C(=O)O

Experiments:
[1] = rats, excretion studies, no reference given; cited from earlier work
CXCR4 = conditions: cited from earlier work
[2] = format: in vivo, human
In short: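 The analysis used 767 plasma samples from 147 patients given once-daily s.c. doses. Concentrations were measured by validated LC-MS/MS (LLOQ 0.2, ULOQ 100 ng/mL). The data were fitted with a two-compartment nonlinear mixed-effects model with first-order absorption and dose-dependent clearance. Exponential interindividual variability was used, with allometric body-weight scaling to an 80.1-kg subject. The model was built on rich dose-escalation data, then refined with sparse data. Absorption rate was later fixed at 10 h-1.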

[3] = tested on: leukocytes and hematopoietic progenitors; conditions: rodent and primate models; cited from earlier work
MDA‐MB‐231 breast cancer = MDA‐MB‐231 breast cancer metastatic xenograft model; cited from earlier work
[4] = tested on: CXCL12/CXCR4-mediated chemotaxis; conditions: in vitro; cited from earlier work
Antidrug antibody = experiment: Antidrug antibody; set-up: species or system human; conditions: all patients included in the analysis datasets
In short: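 Serum was sampled repeatedly before and after starting once-daily s.c. dosing. Qualitative direct ELISA: the test compound was immobilised on the plate to capture antibodies, which were detected with HRP-conjugated goat anti-human IgG, IgM and IgA and a tetramethylbenzidine substrate. Pooled normal human serum served as negative control. Serum from hyperimmunised cynomolgus monkeys, at various dilutions, served as positive control.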

blood CD34+ cell counts = format: in vivo, human; conditions: patients
In short: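 Pooled data from three open-label trials of once-daily s.c. peptide antagonist. In the dose-escalation trial, patients received 1–30 mg/day, or 2.5 or 20 mg/day, for 28-day cycles with rich sampling. The other two trials gave 20 mg/day with standard-of-care chemotherapy or sunitinib and used sparse sampling. CD34+ counts were measured by flow cytometry. The model was a precursor model with reversible precursor–central transfer and concentration-driven stimulation of mobilisation (Smax, SC50).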

cytochromes = conditions: preclinical evaluations, no reference given; cited from earlier work
[5] = population PK typical value, s.c.

TVKA, estimates of typical first‐order absorption rate when estimated ([2]; high and poorly estimated, before fixing, s.c.): > 40 h⁻¹
TVV2/F, typical apparent central volume of distribution ([2]; population PK typical value, 80.1-kg subject, s.c.): 35.0 L
TVCLmin/F, typical minimum apparent elimination clearance ([2]; population PK typical value, 80.1-kg subject, s.c. once daily, 147 patients): 4.75 L/h
TVQ/F, typical apparent distribution clearance [2, 5]: 3.74 L/h
TVV3/F, typical apparent peripheral volume of distribution [2, 5]: 21.9 L
patients who developed ADA (Antidrug antibody): None
EC50 (blood CD34+ cell counts; read-out: SC50, LY2510924 concentration at which half of the maximum stimulatory effect is achieved, conversion of 6.87 ng/mL, plasma concentration): 5.78 nM
Structure (SMILES): CC(C)NCCCC[C@H](NC(=O)[C@H]1CCC(=O)N[C@@H](Cc2ccccc2)C(=O)N[C@@H](Cc2ccc(O)cc2)C(=O)N[C@@H](CCCCNC(C)C)C(=O)N[C@H](CCCNC(=N)N)C(=O)N[C@@H](Cc2ccc3ccccc3c2)C(=O)NCC(=O)N1)C(N)=O [LY2510924] (FY[Lys(iPr)][dR][2Nal]G[dE][Lys(iPr)]-NH2; lactam N-7)
dose recovered as parent drug in urine [1]: < 40%
CXCR4 agonist properties (CXCR4): does not exhibit any CXCR4 agonist properties
bV, typical allometric exponent specific to central volume ([2]; population PK, body weight scaling relative to 80.1 kg): 0.948
mobilization of leukocytes and hematopoietic progenitors to the blood stream [3]: dose‐ and time‐dependent mobilization
effect on tumor metastasis (MDA‐MB‐231 breast cancer): inhibit tumor metastasis
value observed in chemotaxis inhibition assays [4]: 0.26 nM
SC50, LY2510924 concentration at which half of the maximum stimulatory effect is achieved (blood CD34+ cell counts; PK/PD model typical value, plasma concentration): 6.87 ng/mL
Smax, maximum stimulatory effect of LY2510924 on CD34+ cell mobilization (blood CD34+ cell counts; PK/PD model typical value, s.c. once daily): 13.1
substrate, inhibitor or inducer of cytochromes (cytochromes): not a substrate, an inhibitor, or an inducer of cytochromes
